From ChEMBL document CHEMBL1123309, “Esters and lactones of phenolic amino carboxylic acids: prodrugs for iron chelation” (J Med Chem, 1986) come the findings set out here.

The subject of series [1] is Mus musculus. The series is described as follows: BDF1 male mice were administered with 300 mg/kg orally and percent change in iron levels was determined in Feces. Format: functional. Particulars: route oral. The gist of the method: (§1)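 Hypertransfused male BDF1 mice (canine red cells, washed and heated at 50 °C for 30 min) were dosed orally for 7 days with compound in distilled water or a fine suspension with Polysorbate 80 (2% final). Daily group urine and pooled feces (1 N HCl digest, 90 °C, 30 min, triplicate) were collected, and liver and spleen were homogenized. Iron was measured by atomic absorption and reported as % change vs transfused control.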

The subject of series [2] is Mus musculus. The series is described as follows: BDF1 male mice were administered with 300 mg/kg orally and percent change in iron levels was determined in Liver. In kind it is functional. Particulars: route oral. The gist of the method: as §1
The subject of series [3] is Mus musculus. The series is described as follows: BDF1 male mice were administered with 300 mg/kg orally and percent change in iron levels was determined in Spleen. Format: functional. To be noted: route oral. The procedure, abridged:
as §1

The subject of series [4] is Mus musculus. The series is described as follows: BDF1 male mice were administered with 300 mg/kg orally and percent change in iron levels was determined in Urine. Format: functional. Particulars: route oral. The gist of the method: as §1
Series [5] has as its system Mus musculus. Nature of the series: BDF1 male mice were administered with 400 mg/kg orally and percent change in iron levels was determined in Feces. Particulars: route oral. In kind it is functional. The gist of the method:
as §1

The test system of series [6] is Mus musculus. Nature of the series: BDF1 male mice were administered with 600 mg/kg orally and percent change in iron levels was determined in Feces. Format: functional. Particulars: route oral. The gist of the method: as §1
Series [7] deals with Mus musculus. Nature of the series: BDF1 male mice were administered with 600 mg/kg orally and percent change in iron levels was determined in Liver. Particulars: route oral. Format: functional. The procedure, abridged: as §1
Series [8] deals with Mus musculus. The series is described as follows: BDF1 male mice were administered with 600 mg/kg orally and percent change in iron levels was determined in Spleen. Format: functional. Particulars: route oral. The gist of the method: as §1
For series [9], the system named is Mus musculus. The series is described as follows: BDF1 male mice were administered with 600 mg/kg orally and percent change in iron levels was determined in Urine. In kind it is functional. To be noted: route oral. The procedure, abridged: as §1
For series [10], the system named is Mus musculus. The series is described as follows: BDF1 male mice were administered with 75 mg/kg orally and percent change in iron levels was determined in Feces. In kind it is functional. To be noted: route oral. The procedure, abridged:
as §1

In series [11] the test system is Mus musculus. Nature of the series: BDF1 male mice were administered with 75 mg/kg orally and percent change in iron levels was determined in Liver. Format: functional. To be noted: route oral. The gist of the method: as §1
Series [12] has as its system Mus musculus. The series is described as follows: BDF1 male mice were administered with 75 mg/kg orally and percent change in iron levels was determined in Spleen. To be noted: route oral. In kind it is functional. The gist of the method:
as §1

Series [13] relates to Mus musculus. The series is described as follows: BDF1 male mice were administered with 75 mg/kg orally and percent change in iron levels was determined in Urine. Format: functional. To be noted: route oral. The procedure, abridged: as §1
The subject of series [14] is Mus musculus. The series is described as follows: BDF1 male mice were administered with 150 mg/kg orally and percent change in iron levels was determined in Spleen. Format: functional. To be noted: route oral. The gist of the method:
(§2)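 Male BDF1 mice made iron-overloaded by transfusion of washed, heat-treated (50 °C, 30 min) canine red cells. Dosing began 2 days after the last transfusion, once daily for 7 days, in distilled water or 2% Polysorbate 80 suspension. Daily group urine was collected. Pooled feces were digested in 1 N HCl (90 °C, 30 min). Liver and spleen were homogenized in saline. Iron was measured by atomic absorption and expressed as % change vs transfused controls.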

Series [15] concerns Mus musculus. The series is described as follows: BDF1 male mice were administered with 150 mg/kg orally and percent change in iron levels was determined in Urine. To be noted: route oral. In kind it is functional. The gist of the method: as §2
Series [16] deals with Mus musculus. The series is described as follows: BDF1 male mice were administered with 400 mg/kg orally and percent change in iron levels was determined in Liver. Format: functional. To be noted: route oral. The gist of the method:
as §1

Series [17] has as its system Mus musculus. The series is described as follows: BDF1 male mice were administered with 400 mg/kg orally and percent change in iron levels was determined in Spleen. In kind it is functional. Particulars: route oral. The procedure, abridged:
as §1

The test system of series [18] is Mus musculus. Nature of the series: BDF1 male mice were administered with 400 mg/kg orally and percent change in iron levels was determined in Urine. In kind it is functional. Particulars: route oral. The gist of the method:
as §1

For series [19], the system named is Mus musculus. Nature of the series: BDF1 male mice were administered with 150 mg/kg orally and percent change in iron levels was determined in Feces. Particulars: route oral. Format: functional. The procedure, abridged:
as §2

For series [20], the system named is Mus musculus. Nature of the series: BDF1 male mice were administered with 150 mg/kg orally and percent change in iron levels was determined in Liver. In kind it is functional. Particulars: route oral. The gist of the method:
as §2

For series [21], the system named is Mus musculus. Nature of the series: BDF1 male mice were administered with the compound and number of survivors was determined at a dose 150 mg/kg peroral out of 6 tested. In kind it is functional. Particulars: route oral. The procedure, abridged:
(§3)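 Male BDF1 mice were iron-loaded by transfusion of canine red cells. The cells were heparinised, washed twice in isotonic saline and heated at 50 °C for 30 min. Dosing started two days after the last transfusion, once daily for 7 consecutive days. Compounds were given in distilled water or as a fine aqueous suspension with Polysorbate 80 (2% final). Toxic signs were recorded daily and survivors counted per group.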

Series [22] concerns Mus musculus. Nature of the series: BDF1 male mice were administered with the compound and number of survivors was determined at a dose 300 mg/kg peroral out of 6 tested. Format: functional. To be noted: route oral. The procedure, abridged:
as §3

In series [23] the test system is Mus musculus. Nature of the series: BDF1 male mice were administered with the compound and number of survivors was determined at a dose 400 mg/kg peroral out of 10 tested. In kind it is functional. To be noted: route oral. The procedure, abridged:
as §3

For series [24], the system named is Mus musculus. The series is described as follows: BDF1 male mice were administered with the compound and number of survivors was determined at a dose 600 mg/kg peroral out of 6 tested. In kind it is functional. To be noted: route oral. The procedure, abridged: as §3
Series [25] relates to Mus musculus. The series is described as follows: BDF1 male mice were administered with the compound and number of survivors was determined at a dose 75 mg/kg peroral out of 6 tested. To be noted: route oral. Format: functional. The procedure, abridged: as §3
Series [26] is described as follows: First order rate constant was determined Spectrophotometrically at pH 7.5.
Series [27] in a line: Half life was determined at pH 7.5 in the presence of Fe(III) Half life was determined Spectrophotometrically.
Series [28] concerns Mus musculus. Nature of the series: BDF1 male mice were administered with 200 mg/kg po and percent change in iron levels was determined in Feces. Format: functional. The gist of the method: as §1
Series [29] deals with Mus musculus. The series is described as follows: BDF1 male mice were administered with 200 mg/kg po and percent change in iron levels was determined in Liver. In kind it is functional. The gist of the method:
as §1

For series [30], the system named is Mus musculus. Nature of the series: BDF1 male mice were administered with 200 mg/kg po and percent change in iron levels was determined in spleen. In kind it is functional. The gist of the method: as §1
Series [31] relates to Mus musculus. Nature of the series: BDF1 male mice were administered with 200 mg/kg poand percent change in iron levels was determined in Urine. Format: functional. The procedure, abridged:
as §1

Series [32] concerns Mus musculus. The series is described as follows: BDF1 male mice were administered with the compound and number of survivors was determined at a dose 200 mg/kg po. In kind it is functional. The procedure, abridged:
as §3

The subject of series [33] is Mus musculus. Nature of the series: BDF1 male mice were administered with 250 mg/kg intraperitoneally and percent change in iron levels was determined in Feces. Particulars: route intraperitoneal. Format: functional. The gist of the method: (§4)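 Male BDF1 mice were hypertransfused with washed, heat-treated (50 °C, 30 min) canine red cells. Starting 2 days after the last transfusion, they received one ip injection daily for 7 days, in distilled water or an aqueous suspension with Polysorbate 80 (2% final). Group urine was collected every 24 h. Feces were digested in 1 N HCl (90 °C, 30 min, triplicate). Liver and spleen were homogenized. Iron was measured by atomic absorption and reported as % change vs transfused controls.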

Series [34] relates to Mus musculus. The series is described as follows: BDF1 male mice were administered with 250 mg/kg intraperitoneally and percent change in iron levels was determined in Liver. Format: functional. To be noted: route intraperitoneal. The procedure, abridged:
as §4

In series [35] the test system is Mus musculus. Nature of the series: BDF1 male mice were administered with 250 mg/kg intraperitoneally and percent change in iron levels was determined in Spleen. Format: functional. Particulars: route intraperitoneal. The gist of the method: as §4
The subject of series [36] is Mus musculus. The series is described as follows: BDF1 male mice were administered with 250 mg/kg intraperitoneally and percent change in iron levels was determined in Urine. Format: functional. Particulars: route intraperitoneal. The procedure, abridged: as §4
In series [37] the test system is Mus musculus. Nature of the series: BDF1 male mice were administered with 250 mg/kg intraperitoneally and number of survivors was determined out of 240 tested. In kind it is functional. To be noted: route intraperitoneal. The gist of the method: as §3

The term half-life denotes the time in which the quantity being followed falls by half. For the compound `CC(C)OC(=O)CN(CCN(CC(=O)OC(C)C)Cc1ccccc1O)Cc1ccccc1O`, the Iron change in the series on Mus musculus [1] is -1%; in the series with Mus musculus [2], -45%; in the series on Mus musculus [3] it was -7%; in the series on Mus musculus [4], 76%; with Mus musculus [5] it was -5%; in the series on Mus musculus [6], 5%. Moreover, the Iron change in the series on Mus musculus [7] was -56%; in the series on Mus musculus [8], -27%; in the series on Mus musculus [9], 141%; in the series with Mus musculus [10], 1%; with Mus musculus [11], -34%; with Mus musculus [12] it was -10%. Further, the Iron change with Mus musculus [13] was -10%; with Mus musculus [14] it was 2%; with Mus musculus [15], 33%; in the series with Mus musculus [16], -45%; with Mus musculus [17], -13%; in the series on Mus musculus [18] it was 233%. Further, the figures for the Iron change in the series on Mus musculus [19] and in the series on Mus musculus [20] were 23% and -32%, respectively. Moreover, the No. of survivors in the series with Mus musculus [21] worked out at 6; with Mus musculus [22] it was 6; in the series on Mus musculus [23] it was 10; in the series on Mus musculus [24] it was 6; in the series on Mus musculus [25], 6. Also, the “10E2 k1” value in [26] was 0.542 min⁻¹. Besides, the half-life in series [27] worked out at 2.15 h.
On to `CC(=O)Oc1ccccc1CN(CCN(CC(=O)OC(C)(C)C)Cc1ccccc1OC(C)=O)CC(=O)OC(C)(C)C`, for which the Iron change in the series on Mus musculus [28] is -1%; with Mus musculus [29], 16%; in the series with Mus musculus [30] it was -6%; in the series with Mus musculus [31], -4%. The No. of survivors in the series with Mus musculus [32] is 10.
For `CC(=O)N(O)CCCCCNC(=O)CCC(=O)N(O)CCCCCNC(=O)CCC(=O)N(O)CCCCCN` [DEFEROXAMINE], the Iron change in the series on Mus musculus [33] was 7%; with Mus musculus [34], -24%; with Mus musculus [35], 2%; with Mus musculus [36], 270%. For the same compound, the No. of survivors in the series with Mus musculus [37] worked out at 240.
